Experiment [1] relates to Staphylococcus aureus. Kind of experiment: Antibacterial activity against Staphylococcus aureus ATCC 25923 by microdilution assay. It counts as functional. An outline of the steps:
(§1)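 Broth microdilution MIC per CLSI recommendations, fresh culture in cation-adjusted Mueller-Hinton broth, starting inoculum 10^6 cells.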
A general note: Dilution methods test growth across graded concentrations, often in twofold steps.

The test system of experiment [2] is Pseudomonas aeruginosa. Kind of experiment: Antibacterial activity against Pseudomonas aeruginosa PA406 harboring triABC deletion mutant by microdilution assay. It counts as functional. An outline of the steps:
as §1

In experiment [3] the test system is Pseudomonas aeruginosa. Put plainly: Antibacterial activity against Pseudomonas aeruginosa FO3 harboring AAC6'-2A by microdilution assay. Format: functional. An outline of the steps: as §1
The subject of the next experiment is Klebsiella pneumoniae. Put plainly: Antibacterial activity against Klebsiella pneumoniae 700603 by microdilution assay. It counts as functional. The method, boiled down: (§2)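 Broth microdilution per CLSI recommendations, using a fresh culture in cation-adjusted Mueller-Hinton broth (CA-MHB) and a starting inoculum of 10^6 cells; the MIC is the value read.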
For experiment [4], the system named is Escherichia coli. Kind of experiment: Antibacterial activity against Escherichia coli PAZ505H8101 harboring AAC6'-1B by microdilution assay. It counts as functional. The method, boiled down:
as §1

For experiment [5], the system named is Staphylococcus aureus. Kind of experiment: Antibacterial activity against methicillin-resistant Staphylococcus aureus ATCC 33592 by microdilution assay. It counts as functional. An outline of the steps:
as §1

For experiment [6], the system named is Escherichia coli. Put plainly: Antibacterial activity against Escherichia coli L8058.1 harboring ANT2'-1A by microdilution assay. It counts as functional. The method, boiled down:
as §1

Experiment [7] has as its system Acinetobacter lwoffii. Kind of experiment: Antibacterial activity against Acinetobacter lwoffii AI.88-483 harboring APH3'-6A by microdilution assay. Format: functional. The method, boiled down: as §1
For experiment [8], the system named is Pseudomonas aeruginosa. Put plainly: Antibacterial activity against Pseudomonas aeruginosa PA22 harboring surexp MexXY by microdilution assay. Format: functional. An outline of the steps: as §1
The test system of experiment [9] is Acinetobacter lwoffii. Kind of experiment: Antibacterial activity against Acinetobacter lwoffii ATCC 17925 by microdilution assay. It counts as functional. The method, boiled down:
as §2

Experiment [10] relates to Pseudomonas aeruginosa. Put plainly: Antibacterial activity against Pseudomonas aeruginosa ATCC 27853 by microdilution assay. Format: functional. The method, boiled down:
as §2

Experiment [11] relates to Escherichia coli. Put plainly: microbe, parasite or virus in culture. As to conditions: ATCC 25922.
Experiment [12] deals with Staphylococcus aureus. Kind of experiment: Antibacterial activity against Staphylococcus aureus SA-1 expressing NorA pump by microdilution assay.

≈ marks a conversion by molar mass, not a printed value.

Consider GENTAMICIN, for which the MIC in the experiment with Staphylococcus aureus [1] was 0.25 to 0.5 µg/mL; against Pseudomonas aeruginosa [2], below 0.25 µg/mL; with Pseudomonas aeruginosa [3], above 128 µg/mL; against Klebsiella pneumoniae it was 4 to 8 µg/mL; in the experiment on Escherichia coli [4], 1 µg/mL; against Staphylococcus aureus [5] it was 1 µg/mL. The MIC was 64 µg/mL in the experiment with Escherichia coli [6]; 2 µg/mL against Acinetobacter lwoffii [7]; 4 µg/mL against Pseudomonas aeruginosa [8]; below 0.25 µg/mL with Acinetobacter lwoffii [9]; 1 µg/mL against Pseudomonas aeruginosa [10].
In the case of `NC[C@H]1O[C@H](O[C@H]2[C@H](O)[C@@H](O[C@H]3O[C@H](CO)[C@@H](O)[C@H](N)[C@H]3O)[C@H](N)C[C@@H]2N)[C@H](N)C[C@@H]1O` [TOBRAMYCIN], the MIC with Staphylococcus aureus [1] was 0.25 to 0.5 µg/mL (≈ 0.535 to 1.07 µM); in the experiment on Escherichia coli [11], 1 µg/mL (≈ 2.14 µM); in the experiment with Pseudomonas aeruginosa [2], below 0.25 µg/mL; against Pseudomonas aeruginosa [3], 128 µg/mL (≈ 274 µM); in the experiment with Klebsiella pneumoniae, 4 to 8 µg/mL (≈ 8.56 to 17.1 µM); in the experiment on Escherichia coli [4], 32 µg/mL (≈ 68.4 µM). Also, the MIC is 64 µg/mL (≈ 137 µM) in the experiment with Staphylococcus aureus [5]; 0.5 µg/mL (≈ 1.07 µM) with Staphylococcus aureus [12]; 64 µg/mL (≈ 137 µM) with Escherichia coli [6]; 0.5 to 1 µg/mL (≈ 1.07 to 2.14 µM) with Acinetobacter lwoffii [7]; 0.5 µg/mL (≈ 1.07 µM) against Pseudomonas aeruginosa [8]; below 0.25 µg/mL against Acinetobacter lwoffii [9]. Further, the MIC against Pseudomonas aeruginosa [10] is below 0.25 µg/mL.
Regarding `NC[C@H]1O[C@H](O[C@H]2[C@H](O)[C@@H](OCCCCc3ccc4ccccc4c3)[C@H](N)C[C@@H]2N)[C@H](N)[C@@H](OCCCCc2ccc3ccccc3c2)[C@@H]1O`, the MIC amounted to 2 µg/mL (≈ 2.91 µM) with Staphylococcus aureus [1]; 8 µg/mL (≈ 11.6 µM) in the experiment with Escherichia coli [11]; 8 µg/mL (≈ 11.6 µM) in the experiment with Pseudomonas aeruginosa [2]; 8 µg/mL (≈ 11.6 µM) against Pseudomonas aeruginosa [3]; 32 µg/mL (≈ 46.6 µM) in the experiment with Klebsiella pneumoniae; 4 µg/mL (≈ 5.82 µM) against Escherichia coli [4]. Further, the MIC in the experiment with Staphylococcus aureus [5] was 2 µg/mL (≈ 2.91 µM); in the experiment with Staphylococcus aureus [12] it was 2 to 4 µg/mL (≈ 2.91 to 5.82 µM); against Escherichia coli [6], 8 µg/mL (≈ 11.6 µM); in the experiment on Acinetobacter lwoffii [7] it was above 128 µg/mL; against Pseudomonas aeruginosa [8], 8 µg/mL (≈ 11.6 µM); in the experiment on Acinetobacter lwoffii [9] it was 2 µg/mL (≈ 2.91 µM). For the same molecule, the MIC against Pseudomonas aeruginosa [10] came out at 4 µg/mL (≈ 5.82 µM).
Take `NCC[C@H](O)C(=O)N[C@@H]1C[C@H](N)[C@@H](O[C@H]2O[C@H](CN)[C@@H](O)[C@H](O)[C@H]2O)[C@H](O)[C@H]1O[C@H]1O[C@H](CO)[C@@H](O)[C@H](N)[C@H]1O` [AMIKACIN]: the MIC with Staphylococcus aureus [1] is 4 µg/mL (≈ 6.83 µM); against Escherichia coli [11] it was 4 µg/mL (≈ 6.83 µM); with Pseudomonas aeruginosa [2] it was 1 µg/mL (≈ 1.71 µM); against Pseudomonas aeruginosa [3], 8 µg/mL (≈ 13.7 µM); against Klebsiella pneumoniae, 1 µg/mL (≈ 1.71 µM); with Escherichia coli [4], 64 µg/mL (≈ 109 µM). For the same molecule, the MIC in the experiment on Staphylococcus aureus [5] was 8 to 16 µg/mL (≈ 13.7 to 27.3 µM); in the experiment with Staphylococcus aureus [12] it was 2 µg/mL (≈ 3.42 µM); in the experiment with Escherichia coli [6], 8 µg/mL (≈ 13.7 µM); in the experiment on Acinetobacter lwoffii [7] it was 128 µg/mL (≈ 219 µM); in the experiment with Pseudomonas aeruginosa [8], 8 µg/mL (≈ 13.7 µM); with Acinetobacter lwoffii [9], below 0.25 µg/mL. Besides, in the experiment on Pseudomonas aeruginosa [10], the MIC was 2 to 4 µg/mL (≈ 3.42 to 6.83 µM).
Regarding `NC[C@H]1O[C@H](O[C@H]2[C@H](O)[C@@H](O)[C@H](N)C[C@@H]2N)[C@H](N)[C@@H](O)[C@@H]1O` [NEAMINE], the MIC in the experiment on Staphylococcus aureus [1] is 16 to 32 µg/mL (≈ 49.6 to 99.3 µM); against Escherichia coli [11] it was 32 µg/mL (≈ 99.3 µM); in the experiment on Pseudomonas aeruginosa [2] it was 64 µg/mL (≈ 199 µM); against Pseudomonas aeruginosa [3], above 128 µg/mL; against Klebsiella pneumoniae, 32 µg/mL (≈ 99.3 µM); with Escherichia coli [4] it was above 128 µg/mL. The MIC against Staphylococcus aureus [5] is above 128 µg/mL; against Staphylococcus aureus [12], 8 µg/mL (≈ 24.8 µM); with Escherichia coli [6], 32 µg/mL (≈ 99.3 µM); against Acinetobacter lwoffii [7], above 128 µg/mL; against Pseudomonas aeruginosa [8], above 128 µg/mL; against Acinetobacter lwoffii [9] it was 0.5 µg/mL (≈ 1.55 µM). In addition, the MIC in the experiment on Pseudomonas aeruginosa [10] was above 128 µg/mL.
On to `CCCCCCCCCO[C@@H]1[C@@H](N)[C@@H](O[C@H]2[C@H](O)[C@@H](O)[C@H](N)C[C@@H]2N)O[C@H](CN)[C@H]1OCCCCCCCCC`, for which the MIC is 4 µg/mL (≈ 6.96 µM) with Staphylococcus aureus [1]; 4 to 8 µg/mL (≈ 6.96 to 13.9 µM) in the experiment with Escherichia coli [11]; 8 to 16 µg/mL (≈ 13.9 to 27.8 µM) against Pseudomonas aeruginosa [2]; 8 to 16 µg/mL (≈ 13.9 to 27.8 µM) in the experiment on Pseudomonas aeruginosa [3]; 16 to 32 µg/mL (≈ 27.8 to 55.7 µM) with Klebsiella pneumoniae; 4 to 8 µg/mL (≈ 6.96 to 13.9 µM) against Escherichia coli [4]. Besides, the MIC against Staphylococcus aureus [5] is 4 µg/mL (≈ 6.96 µM); in the experiment on Staphylococcus aureus [12], 4 µg/mL (≈ 6.96 µM); with Escherichia coli [6] it was 8 µg/mL (≈ 13.9 µM); in the experiment with Acinetobacter lwoffii [7], 32 µg/mL (≈ 55.7 µM); in the experiment with Pseudomonas aeruginosa [8], 8 to 16 µg/mL (≈ 13.9 to 27.8 µM); in the experiment on Acinetobacter lwoffii [9] it was 4 to 8 µg/mL (≈ 6.96 to 13.9 µM). This molecule displayed an MIC against Pseudomonas aeruginosa [10] of 8 to 16 µg/mL (≈ 13.9 to 27.8 µM).

The values above are taken from ChEMBL document CHEMBL4265973, “Broad-spectrum antibacterial amphiphilic aminoglycosides: A new focus on the structure of the lipophilic groups extends the series of active dialkyl neamines” (Eur J Med Chem, 2018).
